# The list is not random: actives were taken first. Their share in the collection is about 2.9%.
# MEKK2wt PB1 HTS – raises or lowers MEK5 binding to wildtype human MEKK2 PB1 domain; binding response (% of control), % at 10 µM; actives 1.1% (n = 290,000); bead flow cytometry, Alexa488-MEK5 binding to MEKK2 WT; actives lie on both sides; in the data active = binding response below about 67% or above about 130%
# MEKK3 PB1 HTS – raises or lowers MEK5 binding to the human MEKK3 PB1 domain. bead-based flow cytometry, Alexa488-MEK5 binding to MEKK3; actives lie on both sides; 0 = blocked by unlabeled MEK5, 100 = vehicle. Q99759. AID 1529. binding response (% of control), % at 10 µM. actives 1.4% (n = 290,000);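 active = binding response more than 3 SD above or below the average of its plate-row segment, actives on both sides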;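 also: Alexa488 bead fluorescence after subtracting the streptavidin-only scavenger bead signal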
# B2AR ag – activates human beta-2 adrenergic receptor causing internalization; actives 0.43% (n = 340,000); Am2.2-beta2AR cells, FAP receptor internalization, flow cytometry; AID 504454; response, % (test concentration not listed);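 active = response above a set limit, near 3 SD of response in nonfluorescent compounds, cut at about 42% in these data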
# MEKK2mut PB1 HTS – signal of MEK5 binding to mutant human MEKK2 PB1 domain; bead flow cytometry, Alexa488-MEK5 binding to MEKK2 mutant; percent response, % at 10 µM; actives 0.35% (n = 290,000); in the data active = percent response above about 24%, passing the limit was not always enough
# ATG4B inhibitor – inhibitors of human ATG4B cysteine protease. Q9Y4P1. inhibition, % at 8.33 µM. actives 0.51% (n = 340,000). AID 504462. ATG4B cleavage of LC3-PLA2, NBD-HPC fluorescence, 1 h; in the data active = inhibition above about 40%
# Target sequence (Q9Y4P1 whole entry, looked up): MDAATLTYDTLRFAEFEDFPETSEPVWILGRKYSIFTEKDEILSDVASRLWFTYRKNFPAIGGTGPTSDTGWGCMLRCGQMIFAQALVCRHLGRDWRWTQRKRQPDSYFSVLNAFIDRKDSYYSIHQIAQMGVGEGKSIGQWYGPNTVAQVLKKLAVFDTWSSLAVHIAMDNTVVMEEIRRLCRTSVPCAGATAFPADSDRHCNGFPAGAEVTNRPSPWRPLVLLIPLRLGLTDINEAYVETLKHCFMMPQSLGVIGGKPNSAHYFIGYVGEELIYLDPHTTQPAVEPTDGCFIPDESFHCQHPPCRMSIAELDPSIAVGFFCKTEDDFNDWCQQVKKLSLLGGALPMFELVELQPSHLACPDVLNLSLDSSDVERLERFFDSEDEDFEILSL
# Dynein cargo inh – dynein cargo transport inhibition | AID 1381 | 3617.4 mouse cells, GR-EGFP nuclear translocation imaging; test concentration mostly 20 µM; stimulated with dexamethasone, 1 µM; hits give low values | z-score, hits read low | actives 0.47% (n = 220,000);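 active = plate z-score of nuclear minus cytoplasmic receptor signal below a set negative limit, without overly bright fluorescence or cell loss, cut at about -3.5 in these data, passing the limit was not always enough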;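 also: z-score of nuclear minus cytoplasmic ring GR-EGFP intensity difference per well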
#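 Buffer or medium: tet-free medium with charcoal-stripped serum / Also added: dexamethasone agonist, 1.0 µM final, for 30 min / Timing: induction 48 h, compound 1 h, agonist 30 min / Measured by: high-content fluorescence imaging after fixation / Read-out: nuclear-to-cytoplasmic GR-EGFP distribution per well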
# MEKK2wt confirm – raises or lowers MEK5 binding to wildtype human MEKK2, retest; shares compounds with MEKK3 PB1 HTS; bead flow cytometry, Alexa488-MEK5 binding to MEKK2 WT; actives lie on both sides; binding response (% of control), % at 10 µM; actives 2.4% (n = 5,900); AID 1892; in the data active = binding response below about 16% or above about 210%; inactive = in between
# MEKK2mut-MEK5 – signal of MEK5 binding to mutant human MEKK2, retest; shares compounds with MEKK3 PB1 HTS; bead flow cytometry, Alexa488-MEK5 binding to MEKK2 mutant; percent response, % at 10 µM; actives 2% (n = 5,900); AID 1893; in the data active = percent response mostly above about 71%, no sharp cut-off; inactive = mostly below about 38%;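 also: higher means compound restores mutant binding toward wildtype level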
# MEKK3-MEK5 inh – confirmation of inhibitors of MEK5 binding to human MEKK3 | actives 1.8% (n = 5,900) | binding response (% of control), % at 10 µM | bead flow cytometry, Alexa488-MEK5 binding to MEKK3; hits give low values | shares compounds with MEKK3 PB1 HTS | AID 1894;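 active = binding response below 72% of control, or above a set upper limit, though filed actives all read lower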;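 also: 100% = DMSO only wells and 0% = binding blocked by excess unlabeled MEK5; lower values mean stronger disruption of MEK5 binding to MEKK3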
# * = called active by the depositor; / = not tested or not shown; [ ] = remark or other dose.
SMILES,MEKK2wt PB1 HTS,MEKK3 PB1 HTS,B2AR ag,MEKK2mut PB1 HTS,ATG4B inhibitor,Dynein cargo inh,MEKK2wt confirm,MEKK2mut-MEK5,MEKK3-MEK5 inh
Cc1ccc(-c2ccc(SCC(=O)c3ccccc3)nn2)cc1,63.0*[inhibitor],95.0,-1.7,13.0,24.8,-1.07,98.0,0.0,101.0
Oc1ccc(C=NCCc2ccccc2)cc1,105.0,106.0,-6.8,6.0,-4.0,/,/,/,/
CCOC(=O)c1ccc(NC(=O)CSc2nc(=O)n(CCN3CCOCC3)c3c2CCC3)cc1,/,/,-0.2,/,-5.2,/,/,/,/
O=C(NCc1ccco1)c1cccc(S(=O)(=O)N2CCCCC2)c1,105.0,103.0,-5.9,3.0,-1.0,-0.497,/,/,/
CCOC(=O)NC1(C(F)(F)F)NC(=O)N(C2CCCCC2)C1=O (stereo not drawn),-4.0*[inhibitor],91.0,-3.4,-34.0,-25.9,-0.475,110.0,8.0,108.0
O=C1C=C(c2cccc(CO)c2)C[C@@H](c2ccc3c(c2)OCO3)C1,/,/,3.4,/,0.0,/,/,/,/
Cc1ccc(C(OC(=O)c2ccco2)C(=O)NC(C)(C)C)cc1 (stereo not drawn),103.0,103.0,4.9,5.0,-0.3,/,/,/,/
CC(NC(=O)/C=C/c1ccco1)c1nc2ccccc2n1Cc1ccccc1F (stereo not drawn),107.0,135.0*,5.1,1.0,-2.2,0.0297,76.0,-10.0,76.0
Cc1cc(-c2n[nH]c(=S)n2/N=C/c2ccc(Cl)c([N+](=O)[O-])c2)n[nH]1,109.0,155.0*,-4.2,0.0,4.8,0.29,103.0,-5.0,104.0
CCN(C(=O)c1ccc(N2CC3CC(C2)c2cccc(=O)n2C3)c(NC(=O)c2ccncc2)c1)c1cccc(C)c1 (stereo not drawn),93.0,93.0,8.5,-3.0,-1.2,/,/,/,/
OCCNc1nc(Nc2ccccc2)nc2ccccc12,110.0,110.0,7.2,3.0,-1.8,0.345,/,/,/
CCCN(CC(=O)Nc1cccc(Br)c1)CC(=O)Nc1ccc(F)c(F)c1F,154.0*,101.0,13.4,31.0,9.2,0.383,103.0,-3.0,101.0
O=C(NC1CCCC1)c1cc(S(=O)(=O)N2CCCC2)ccc1Cl,101.0,100.0,-7.8,1.0,7.7,/,/,/,/
O=C(CSc1ccccn1)Nc1nc2ccccc2s1,98.0,97.0,-12.9,-1.0,-1.2,0.51,/,/,/
Cc1ccc(NC(=O)CN2C(=O)S/C(=C\c3cccn3-c3cccc(C(=O)O)c3)C2=O)c(C)c1,95.0,101.0,3.6,6.0,-0.1,-0.302,/,/,/
CC(OC(=O)C(C)N1C(=O)C2C3C=CC(C4CC34)C2C1=O)C(=O)c1ccccc1 (stereo not drawn),111.0,145.0*,1.6,1.0,-8.9,0.205,101.0,3.0,99.0
CN(C)C(=O)N(CCCN1CCOCC1)Cc1cccc2ccccc12,101.0,100.0,-2.7,-7.0,2.5,1.84,/,/,/
Cc1nn2c(NCCCN(C)C)c3c(nc2c1-c1ccccc1)CCC3,173.0*,107.0,-2.3,34.0*,6.1,4.21,157.0,42.0,106.0
OC(CNCCC(c1ccccc1)c1ccccc1)COc1ccccc1 (stereo not drawn),313.0*,109.0,12.5,142.0*,-9.3,-0.585,115.0,5.0,105.0
CCCOc1ccc(C(=O)CCC(=O)OCC(=O)Nc2ccc(OCC)cc2)cc1,108.0,97.0,/,3.0,/,0.318,/,/,/
CCSc1ccc([C@@H]2[C@H]3C(=O)N(C)C(=O)[C@H]3[C@]3(C(=O)OC)CCCCN23)cc1OC,/,/,-0.6,/,-3.8,/,/,/,/
CC(C)OC(=O)NC(Nc1ccccc1C(=O)O)(C(F)(F)F)C(F)(F)F,134.0,132.0*,9.1,29.0,1.3,0.205,101.0,1.0,100.0
Cc1ccc(CSc2nnc3ccc(-c4ccncc4)nn23)cc1,74.0,63.0*[inhibitor],-2.2,-30.0,-5.5,-0.344,101.0,3.0,97.0
Cc1nn(-c2ccccc2)c(C)c1/C=N/NC(=O)c1cccs1,100.0,133.0*,-9.0,-1.0,-8.1,0.67,104.0,1.0,104.0
Fc1ccc(CSc2ccc(-c3ccc4c(c3)OCO4)nn2)cc1,105.0,135.0*,4.7,0.0,-5.8,0.69,105.0,7.0,104.0
SMILES,MEKK2wt PB1 HTS,MEKK3 PB1 HTS,B2AR ag,MEKK2mut PB1 HTS,ATG4B inhibitor,Dynein cargo inh,MEKK2wt confirm,MEKK2mut-MEK5,MEKK3-MEK5 inh
CS(=O)(=O)N1CCc2cc(C(=O)N3CCCC3)ccc21,119.0,132.0*,-9.7,1.0,14.7,-1.39,97.0,-4.0,104.0
Cc1cccc(NC(=O)NNC(=O)c2cc3occc3[nH]2)c1C,97.0,101.0,-7.2,0.0,-2.9,/,/,/,/
COc1ccc(-c2cn(Cc3cccc(OC)c3)nn2)cc1,96.0,100.0,-3.0,-2.0,17.2,/,/,/,/
O=C(CCl)NC(Cc1ccccc1)C(=O)OCC(=O)c1ccc(-c2ccccc2)cc1 (stereo not drawn),/,/,-6.9,/,-7.1,/,/,/,/
CC(C)N(Cc1ccccc1)C(=O)COC(=O)c1ccc(O)cc1,/,/,5.7,/,-31.4,/,/,/,/
Cc1ccccc1C(=O)N1CCC(C(=O)N2CCN(c3ncccn3)CC2)CC1,/,/,-2.3,/,-8.8,/,/,/,/
O=C(O)c1ccc(Cn2cc(C(F)(F)F)ccc2=O)cc1,49.0,37.0*[inhibitor],-2.7,-17.0,-1.9,-0.131,101.0,-3.0,106.0
CN(C)c1ccc(/C=C/C=C2/SC(=S)N(c3ccccc3)C2=O)cc1,/,0.0*[inhibitor],-89.0,/,-5.0,-2.47,39.0,-28.0,69.0*
O=C(Cn1c(=O)oc2ccccc21)N1CCN(S(=O)(=O)c2ccccc2)CC1,/,/,4.5,/,4.2,/,/,/,/
COc1ccc(CCNCC(O)COc2ccc(Cl)cc2)cc1OC (stereo not drawn),117.0,106.0,-4.3,9.0,-7.0,/,/,/,/
COc1ccc(C2(c3ccc(OC)cc3)NC(=O)N(CC(=O)N(C)C)C2=O)cc1,93.0,100.0,-2.5,-7.0,-10.2,/,/,/,/
CCNc1ccc2noc3c2c1C(=O)c1ccccc1-3,30.0*[inhibitor],32.0*[inhibitor],-54.9,1.0,-187.1,-0.0851,52.0,-14.0,56.0*
Cc1ccc2nc(NC(=O)c3ccc(NS(=O)(=O)c4cccs4)cc3)sc2c1,101.0,136.0*,6.6,-1.0,-6.0,0.0505,98.0,-5.0,97.0
COc1cc(C(=O)NC(=S)Nc2ccc([N+](=O)[O-])cc2)cc(OC)c1OC,103.0,141.0*,2.5,2.0,-9.3,0.518,104.0,4.0,103.0
CC1=C(C(=O)OC(C)C)C(C2CC=CCC2)NC(=O)N1 (stereo not drawn),-4.0*[inhibitor],0.0*[inhibitor],0.1,-40.0,4.8,-0.588,103.0,10.0,105.0

# Screening results as filed in PubChem BioAssay.
